# Source: PubChem
# RGS4 act: RGS4 potentiation or activation | HEK293 M3R/inducible RGS4, carbachol calcium flux Fluo4; active compounds read low | B-score at 10 µM | 0.92% of 310,000 active | AID 463111;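 active means B-score of the integrated calcium signal more than 4 SD below the library mean, with starting fluorescence not abnormally high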;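 further: negative B-score means reduced calcium response which marks RGS4 activation or potentiation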
#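 Detection: kinetic calcium fluorescence imaging with Fluo4-AM dye, 2 µM / Material: HEK293 cells with stable M3R and inducible RGS4 / Schedule: recording 10 s baseline at 1 Hz, 100 s post-agonist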
# RGS4 block: inhibitors of human RGS4; P49798; HEK293 M3R/RGS4 inducible, Fluo-4 calcium flux; active compounds read high; triggered by carbachol at its EC20; B-score at 10 µM; 0.45% of 310,000 active;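 active means B-score, a plate-corrected calcium signal, over three deviations above library mean, with baseline fluorescence within five deviations of library mean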;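 further: RGS4 expression induced by doxycycline in cells with stable M3 receptor; B-score is computed from the integrated fluorescence ratio over baseline after carbachol; higher B-score means a larger calcium signal and so more RGS4 inhibition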
# MrgX1 allo act: allosterically activates human MrgX1 receptor signaling. MrgX1-HEK293, Fluo-4 calcium flux, FDSS; active compounds read high. Q96LB2. B-score at 10 µM. 0.63% of 310,000 active;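 active means plate-corrected calcium response at least 3 library SD above typical, normal starting fluorescence, not activating the receptor alone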;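 further: compound read alongside a low EC10 to EC30 dose of BAM8-22 agonist; peak minus trough fluorescence over baseline measured at the second addition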
# Target sequence (Q96LB2 whole entry, looked up): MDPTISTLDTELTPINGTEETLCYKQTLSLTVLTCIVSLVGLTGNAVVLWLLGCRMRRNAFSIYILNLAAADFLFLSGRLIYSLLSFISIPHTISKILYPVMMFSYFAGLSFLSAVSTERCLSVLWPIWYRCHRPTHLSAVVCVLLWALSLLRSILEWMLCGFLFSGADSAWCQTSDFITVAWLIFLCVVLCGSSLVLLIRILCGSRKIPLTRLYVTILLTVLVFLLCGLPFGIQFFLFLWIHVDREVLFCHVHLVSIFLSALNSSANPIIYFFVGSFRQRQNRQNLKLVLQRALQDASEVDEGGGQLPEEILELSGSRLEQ
# PHOSPHO1 block: inhibitors of human PHOSPHO1 phosphatase. Q8TCT1. recombinant PHOSPHO1, absorbance phosphatase assay. inhibition, % at 13.3 µM. 1.1% of 290,000 active. AID 1565; in the data active means inhibition above about 60%
# Target sequence (Q8TCT1 whole entry, looked up): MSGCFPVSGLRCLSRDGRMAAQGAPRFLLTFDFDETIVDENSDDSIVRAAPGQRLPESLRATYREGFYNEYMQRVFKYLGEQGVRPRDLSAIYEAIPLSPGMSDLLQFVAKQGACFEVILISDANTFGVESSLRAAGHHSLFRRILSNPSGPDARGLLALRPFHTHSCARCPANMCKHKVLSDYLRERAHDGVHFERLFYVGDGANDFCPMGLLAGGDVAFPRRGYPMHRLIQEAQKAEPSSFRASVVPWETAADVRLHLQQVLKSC
# MrgX1 ag: activates human MrgX1 receptor signaling; Q96LB2; MrgX1-HEK293 cells, Fluo-4 calcium fluorescence, agonist mode; active compounds read high; B-score at 10 µM; 0.44% of 310,000 active;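 active means calcium response B-score plate-corrected fluorescence ratio at least 3 library SD, with starting fluorescence B-score inside 5 SD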
#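 Material: HEK293 cells stably expressing human MrgX1 receptor | Quantity: 15,000 cells per well | Times: Cells plated overnight, dye loaded 0.5 h 37 °C, 0.5 h room temperature | Measured by: Kinetic Fluo-4 NW fluorescence of intracellular calcium | Control set: Positive and negative controls per plate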
# MrgX1 antagonist: antagonists of human MrgX1 receptor | B-score at 10 µM | AID 588676 | MRGX1-HEK293 calcium flux, Fluo-4, BAM8-22 antagonism; active compounds read low | 1.3% of 310,000 active;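 active means calcium-response B-score plate-corrected more than 3 library SD below zero, starting fluorescence within 5 deviations, no agonist response on first addition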;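 further: peak minus trough fluorescence over baseline after final BAM8-22 challenge near maximal dose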
# Numbers without * were called inactive; i = inactive; . = no result shown. Hits are enriched below; roughly 4.5% of the tested compounds scored in any of these assays.
SMILES,RGS4 act,RGS4 block,MrgX1 allo act,PHOSPHO1 block,MrgX1 ag,MrgX1 antagonist
Cc1nc(N2CCOCC2)c2c(C)c(C(=O)Nc3ccc(F)cc3Cl)sc2n1,i,i,i,-2,i,i
CCN=C1SC(C(=O)Nc2cccc(Cl)c2)CC(=O)N1CC (stereo not drawn),i,i,i,-15,i,i
CCC(=O)Nc1nc2ccc(NC(=O)c3cc(OC)c(OC)c(OC)c3)cc2s1,i,i,i,-25,i,i
CCOc1cccc(C(=O)Nc2ccc(N(CC)CC)cc2)c1,i,i,i,70*,i,i
CCCCOc1cccc(NC(=O)CSc2nncn2C)c1,i,i,i,3,i,i
CC1(C)Cc2c(C#N)c(N)sc(=S)c2CS1,i,i,i,101*,i,i
CC(=O)Nc1ccc(C(=O)CN2CCN(c3ccccc3)CC2)cc1,i,i,i,39,i,i
Cn1c(SCc2ccc([N+](=O)[O-])cc2)nnc1-c1cccnc1,i,i,i,29,i,i
C=CCN(CC=C)C(=O)c1ccc(OC2CCN(S(=O)(=O)N(C)C)CC2)cc1,i,i,i,26,i,i
CC(=O)N1CN(Cc2ccccn2)Cc2c1sc1c2CCCC1,i,i,i,6,i,i
OCC[C@@H]1C[C@H](O)[C@@H](O)[C@]2(OCCc3ccccc32)O1,i,i,i,36,i,i
Cn1cc(/C=C/c2cc[n+](C)cc2)c2cc(F)ccc21,i,i,i,-12,i,i
Cc1cc(Cl)ccc1OCC(=O)Nc1ccccc1C(=O)N1CCOCC1,i,i,i,61*,i,i
S=c1[nH]nc(-c2ccncc2)n1Cc1ccccc1,i,i,i,88*,i,i
CN1CCCN(C(=O)c2cc(-c3ccc(Cl)c(Cl)c3Cl)nc3ccccc23)CC1,i,i,i,13,41*,i
CCOC(=O)NC(Nc1sc2c(c1C(N)=O)CCCC2)(C(=O)OCC)C(F)(F)F (stereo not drawn),i,i,i,73*,i,i
CN(C(=O)C(C)(C)C)c1ccc(OCC(=O)N2CCc3ccccc3C2)cc1,-7.4*,i,i,4,i,i
COC(=O)c1ccccc1NC(=O)c1sc(=S)n(C)c1N,i,i,i,90*,i,i
CC(C)CN(CC(C)C)S(=O)(=O)N1CCC(C(=O)NCCc2ccc(Cl)cc2)CC1,i,i,i,13,i,-7.6*
Cc1sc(-n2c(C)cc(/C=C3\SC(=S)NC3=O)c2C)c(C#N)c1C,-11*,i,i,14,i,-7.4*
Cc1c(C(=O)O)sc2nc3n(c(=O)c12)CCCCC3,i,i,i,2,i,i
O=C(Nc1nccs1)[C@@H]1CCCN1C(=O)c1cccs1,i,i,i,36,i,i
O=C(NC(=S)NNC(=O)c1cc2ccccc2cc1O)c1ccco1,i,i,i,-9,i,i
COc1ccc(Cl)cc1C(=O)NNC(=S)NC(=O)c1cc(-c2ccccc2)nc2ccccc12,-9.8*,i,i,-57,i,-6.5*
CCOc1ccc(-c2csc(N)c2C(=O)OC)cc1,i,i,i,62*,i,i
SMILES,RGS4 act,RGS4 block,MrgX1 allo act,PHOSPHO1 block,MrgX1 ag,MrgX1 antagonist
CCOC(=O)C1(Cc2cccc(F)c2)CCN(C(=O)c2cscn2)CC1,i,i,i,28,i,i
Nc1nc(Sc2c([N+](=O)[O-])cc(C(F)(F)F)cc2[N+](=O)[O-])n[nH]1,i,i,i,-27,i,i
Cc1nn(-c2ccccc2)c(Cl)c1CN(C(=O)CCl)c1ccc(Cl)cc1,i,i,i,-17,i,i
Fc1ccc(-c2n[nH]c(=S)n2Cc2ccccc2)cc1,i,i,i,-48,i,i
CNCCCNC(=O)c1ccc(/C=N/O)nc1,i,i,i,-4,i,i
O=C(NNC(=S)NC(=O)c1ccco1)c1ccc(NC(=O)c2ccccc2)cc1,i,i,i,71*,i,i
Cc1cc(-c2csc(NC(=O)c3ccc(=O)[nH]c3)n2)c(C)n1Cc1ccccc1,i,i,i,-127,i,i
CN(c1nc(-c2ccc(Br)cc2)cs1)C1CCS(=O)(=O)C1 (stereo not drawn),i,i,i,36,i,i
CN(C)/C=C1\SC(=S)N(c2ccc(F)cc2)C1=O,i,i,i,43,i,i
Cc1ccc(OCC(=O)N2CCc3ccccc3C2)cc1,i,i,i,40,i,i
CC1CCN(CCOc2ccc(OCc3ccccc3)cc2)CC1,i,i,i,-3,i,i
Oc1cccc(-c2nc3ccccc3s2)c1,i,i,i,3,i,i
Clc1ccc(Cn2nc(-c3ccccc3)nc2-c2ccccc2)cc1,i,i,i,-19,i,i
Nn1c(C2COc3ccccc3O2)n[nH]c1=S (stereo not drawn),i,i,i,78*,i,i
Cn1c(SCc2ccccc2C#N)nc2ccccc2c1=O,i,i,i,40,i,i
CCOc1ccc(NC(=O)CN(C)C(=O)c2cc(-c3ccc(OC)cc3)nc3ccccc23)cc1OCC,-8*,i,i,.,i,i
Cc1cc(C(=O)CSc2nnc(N)s2)c(C)n1CCc1ccc(Cl)cc1,i,i,i,74*,i,i
CN(c1ccccc1)c1nc(N)c([N+](=O)[O-])c(NCCO)n1,i,i,i,33,i,i
CCOc1ccc(NS(=O)(=O)c2ccc(C(=O)NCC3(N(C)C)CCCCC3)cc2)cc1,i,i,i,.,i,i
COc1ccc(CCNC(=O)COC(=O)/C=C/c2cccs2)cc1,i,i,i,28,i,i
COc1ccc(C(CNC(=O)c2oc3ccc(OC)cc3c2C)N2CCCC2)cc1 (stereo not drawn),i,i,i,.,i,i
c1ccc(-c2nnc(SCc3nc4ccccc4[nH]3)n2Cc2ccco2)nc1,i,i,i,72*,i,i
COC(=O)Oc1nsnc1N1CCOCC1,i,i,i,92*,i,i
C1=CC2c3ccccc3NC(c3ccncc3)C2C1 (stereo not drawn),i,i,i,79*,i,i
